Legend:
[1] = The half-life period in vitro in rat small Intestine Homogenate; type: ADME
Procedure, shortened: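 Small intestine from rats fasted 20 h, saline-washed, homogenized in 8 vol 1/10 M sodium phosphate pH 7.4, spun at 600g for 15 min; supernatant (1.0 mL) given 10 µL drug (5 mg/mL in 80% aqueous acetonitrile), 37 °C, 60 min. Aliquots quenched at intervals with acetonitrile containing internal standard and analyzed by HPLC. Half-life (min), mean of two experiments.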

[2] = The half-life period in vitro in plasma; type: ADME, cell-free
Procedure, shortened: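 Rat plasma (1.0 mL) spiked with 5 µL of drug dissolved at 2 mg/mL in 80% aqueous acetonitrile, incubated at 37 °C for 60 min. Parent drug and products followed by ion-paired HPLC with internal standard; metabolites identified by retention times of synthesized authentic samples. Stability expressed as half-life (min), mean of two separate experiments.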

Row | Structure (SMILES) | half-life [1] [min] | half-life [2] [min]
1 | C/C(=C\c1ccc(C(=O)Oc2ccc(C(=N)N)cc2)cc1)C(=O)N(CC(=O)O)C1CCCCC1 | 49 | > 60
2 | C=CCN(CCC(=O)O)C(=O)/C(C)=C/c1ccc(C(=O)Oc2ccc(C(=N)N)cc2)cc1 | > 60 | 47
3 | CCOC(=O)CN(C(=O)/C(C)=C/c1ccc(C(=O)Oc2ccc(C(=N)N)cc2)cc1)C1CCCCC1 | > 60 | < 5
4 | C/C(=C\c1ccc(C(=O)Oc2ccc(C(=N)N)cc2)cc1)C(=O)N(CC(=O)O)C1CCCC1 | 42 | 23
5 | CCOC(=O)CN(C(=O)/C(C)=C/c1ccc(C(=O)Oc2ccc(C(=N)N)cc2)cc1)C1CCCC1 | > 60 | < 5
6 | CCOC(=O)C(C(=O)OCC)N(CCCC(=O)O)C(=O)/C(C)=C/c1ccc(C(=O)Oc2ccc(C(=N)N)cc2)cc1 | – | 29
7 | C/C(=C\c1ccc(C(=O)Oc2ccc(C(=N)N)cc2)cc1)C(=O)N(CC(=O)O)Cc1ccccc1 | 50 | > 60
8 | CCOC(=O)CCCN(C(=O)/C(C)=C/c1ccc(C(=O)Oc2ccc(C(=N)N)cc2)cc1)C(C(=O)OCC)C(=O)OCC | – | < 1
9 | C/C(=C\c1ccc(C(=O)Oc2ccc(C(=N)N)cc2)cc1)C(=O)N(CCO)Cc1ccccc1 | 41 | < 5
10 | C=CCN(CCCC(=O)O)C(=O)/C(C)=C/c1ccc(C(=O)Oc2ccc(C(=N)N)cc2)cc1 | 55 | > 60
11 | CCOC(=O)CN(Cc1ccccc1)C(=O)/C(C)=C/c1ccc(C(=O)Oc2ccc(C(=N)N)cc2)cc1 | 44 | < 1
12 | CCN(CC(=O)O)C(=O)/C(C)=C/c1ccc(C(=O)Oc2ccc(C(=N)N)cc2)cc1 | > 60 | 60
13 | CCOC(=O)CCCN(C(=O)/C(C)=C/c1ccc(C(=O)Oc2ccc(C(=N)N)cc2)cc1)C(C(=O)O)C(=O)OCC (stereo not given) | – | 14
14 | C=CCN(CCC(=O)OCC)C(=O)/C(C)=C/c1ccc(C(=O)Oc2ccc(C(=N)N)cc2)cc1 | – | < 1
15 | C=CCN(CCCC(=O)OCC)C(=O)/C(C)=C/c1ccc(C(=O)Oc2ccc(C(=N)N)cc2)cc1 | – | < 1

— ChEMBL document CHEMBL1128185, “New orally active serine protease inhibitors: structural requirements for their good oral activity” (J Med Chem, 1995)
